Experiments:
[1] = test system: Human immunodeficiency virus 1; experiment: In vitro antiviral activity in HIV-1 CEM-SS cytoprotection assay.; type: functional, organism-based; settings: Human immunodeficiency virus 1, CEM-SS
How it was run: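 Cytoprotection assay using CEM-SS cells infected with HIV-1 RF. Run in duplicate, with triplicates at each compound concentration; individual triplicates varied by 10% or less.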

CEM-SS = experiment: In vitro cytotoxicity against CEM-SS cells.; type: functional, cell-based; settings: Homo sapiens
How it was run: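 Growth inhibition of CEM-SS cells measured alongside the HIV-1 cytoprotection assay. Run in duplicate, with triplicates at each concentration; individual triplicates varied by 10% or less.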

| Compound | EC50 [1] [nM] | IC50 (CEM-SS) [nM] |
| --- | --- | --- |
| C[C@H](NC(=O)c1ccccc1SC(=O)NCCBr)C(N)=O | 920 | 8000 |
| NC(=O)CCNC(=O)c1ccccc1SC(=O)NCCBr | 480 | 4900 |

Reference: ChEMBL document CHEMBL1135224, “Benzamide-based thiolcarbamates: a new class of HIV-1 NCp7 inhibitors” (Bioorg Med Chem Lett, 2002)
